From ChEMBL document CHEMBL1649368, “Novel isatinyl thiosemicarbazones derivatives as potential molecule to combat HIV-TB co-infection” (Eur J Med Chem, 2011)
Converted amounts (≈) assume the structure as drawn.

Assays:
[1] = test system: Human immunodeficiency virus 1; experiment: Antiviral activity against HIV1 3B infected in human MT4 cells assessed as protection against virus-induced cytopathogenicity after 5 days by microtiter plate analysis; assay type: functional, organism-based; settings: Human immunodeficiency virus 1, 3B, MT4, 120 h
Outline: (§1)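 MT-4 cells were grown in RPMI-1640 DM with 10% heat-inactivated calf serum and gentamicin. HIV-1 IIIB (100 CCID50) or mock infection was run in parallel with compounds in triplicate, at 37 °C and 5% CO2 for 5 days. Viability was read by MTT spectrophotometry. EC50 was the 50% reduction in virus cytopathic effect; CC50 was the 50% loss of mock-infected cell viability.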

[2] = test system: Mycobacterium tuberculosis; experiment: Antimycobacterial activity against Mycobacterium tuberculosis H37Ra by agar dilution method; assay type: functional
Outline: (§2)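 Log-phase MTB was tested by agar dilution on Middlebrook 7H11 with OADC, following NCCLS guidance. MIC was the lowest concentration giving complete growth inhibition, determined in triplicate.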

[3] = Cytotoxicity against human MT4 cells after 5 days by spectrophotometry; assay type: cell-based; outline: as §1
[4] = test system: Mycobacterium tuberculosis; experiment: Antimycobacterial activity against Mycobacterium tuberculosis H37Ra assessed as inhibition of bacterial growth in log phase by agar dilution method; assay type: functional; outline: as §2
[5] = test system: Mycobacterium tuberculosis; experiment: Antimycobacterial activity against Mycobacterium tuberculosis H37Ra assessed as inhibition of bacterial growth in dormant phase; assay type: functional
Outline: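 MTB grown in 7H9 with glycerol, OADC and Tween 80 at 37 °C with rolling to OD600 ~0.6, then washed and held in PBS 6 weeks at 37 °C. Starved cells (~1×10^7 in 1 mL PBS) were exposed to compounds in DMSO at various concentrations for 7 days with shaking. After washing, dilutions were plated on antibiotic-free 7H11 and counted after 4 weeks. MIC was complete growth inhibition, in triplicate.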

SMILES	EC50 [1] [µM]	MIC [2] [µM]	CC50 at 120 h [3] [µM]	MIC [4] [µM]	MIC [5] [µM]
Cc1ccc2c(c1)/C(=N/NC(=S)NO)C(=O)N2CN1CCOCC1	93.6	8.96 (≈ 3.13 µg/mL)	572	–	–
CONC(=S)N/N=C1\C(=O)N(CN2CCOCC2)c2ccc(Cl)cc21	28.4	4.06 (≈ 1.56 µg/mL)	322	–	–
O=C1/C(=N\NC(=S)NO)c2cc(Cl)ccc2N1CN1CCN(c2ccccc2)CC1	28.3	28.1 (≈ 12.5 µg/mL)	273	–	–
O=C1/C(=N\NC(=S)NO)c2cc(F)ccc2N1CN1CCN(c2ccccc2)CC1	19.6	7.3 (≈ 3.13 µg/mL)	251	–	–
CONC(=S)N/N=C1\C(=O)N(CN2CCN(c3cc4c(cc3F)c(=O)c(C(=O)O)cn4C3CC3)CC2)c2ccc(Cl)cc21	11	0.64 (≈ 0.402 µg/mL)	143	–	–
O=C1/C(=N\NC(=S)NO)c2cc(Cl)ccc2N1CN1CCOCC1	35.1	6.11 (≈ 2.26 µg/mL)	348	–	–
COc1c(N2CCN(CN3C(=O)/C(=N\NC(=S)NO)c4cc(C)ccc43)C(C)C2)c(F)cc2c(=O)c(C(=O)O)cn(C3CC3)c12 (configuration not stated)	11.1	0.63 (≈ 0.402 µg/mL)	276	–	–
Cc1ccc2c(c1)/C(=N/NC(=S)NO)C(=O)N2CN(C)C	113	81.3 (≈ 25 µg/mL)	651	–	–
COc1c(N2CCN(CN3C(=O)/C(=N\NC(=S)NO)c4cc(F)ccc43)C(C)C2)c(F)cc2c(=O)c(C(=O)O)cn(C3CC3)c12 (configuration not stated)	4.18	0.16 (≈ 0.103 µg/mL)	206	–	–
O=C1/C(=N\NC(=S)NO)c2cc(Cl)ccc2N1CN1CCN(c2ccc(Cl)cc2)CC1	11.1	13 (≈ 6.25 µg/mL)	268	–	–
CONC(=S)N/N=C1\C(=O)N(CN(C)C)c2ccc(F)cc21	37.8	9.62 (≈ 3.13 µg/mL)	560	–	–
CCn1cc(C(=O)O)c(=O)c2cc(F)c(N3CCN(CN4C(=O)/C(=N\NC(=S)NO)c5cc(C)ccc54)C(C)C3)c(F)c21 (configuration not stated)	11.7	0.65 (≈ 0.399 µg/mL)	244	0.64 (≈ 0.393 µg/mL)	34.6 (≈ 21.2 µg/mL)
CONC(=S)N/N=C1\C(=O)N(CN(C)C)c2ccc(C)cc21	64.1	19.4 (≈ 6.25 µg/mL)	622	–	–
CONC(=S)N/N=C1\C(=O)N(CN2CCN(c3ccc(OC)cc3)CC2)c2ccc(Cl)cc21	13.1	12.8 (≈ 6.25 µg/mL)	221	–	–
CONC(=S)N/N=C1\C(=O)N(CN2CCOCC2)c2ccc(C)cc21	45.1	4.29 (≈ 1.56 µg/mL)	365	–	–
CCn1cc(C(=O)O)c(=O)c2cc(F)c(N3CCN(CN4C(=O)/C(=N\NC(=S)NOC)c5cc(C)ccc54)C(C)C3)c(F)c21 (configuration not stated)	5.74	1.24 (≈ 0.778 µg/mL)	156	–	–
Cc1ccnc2c1NC(=O)c1cccnc1N2C1CC1 [NEVIRAPINE]	0.13	–	156	–	–
CCn1cc(C(=O)O)c(=O)c2cc(F)c(N3CCN(CN4C(=O)/C(=N\NC(=S)NO)c5cc(Cl)ccc54)C(C)C3)c(F)c21 (configuration not stated)	23.2	1.23 (≈ 0.78 µg/mL)	209	–	–
Cc1ccc2c(c1)/C(=N/NC(=S)NO)C(=O)N2CN1CCN(c2cc3c(cc2F)c(=O)c(C(=O)O)cn3C2CC2)CC1	20.9	0.67 (≈ 0.398 µg/mL)	304	–	12.1 (≈ 7.19 µg/mL)
CN(C)CN1C(=O)/C(=N\NC(=S)NO)c2cc(Cl)ccc21	130	76.3 (≈ 25 µg/mL)	610	–	–
CONC(=S)N/N=C1\C(=O)N(CN2CCN(c3cc4c(cc3F)c(=O)c(C(=O)O)cn4C3CC3)CC2)c2ccc(F)cc21	11.4	0.31 (≈ 0.19 µg/mL)	255	–	–
CCn1cc(C(=O)O)c(=O)c2cc(F)c(N3CCN(CN4C(=O)/C(=N\NC(=S)NO)c5cc(C)ccc54)CC3)cc21	16.9	1.34 (≈ 0.779 µg/mL)	327	–	–
CCN(CC)CN1C(=O)/C(=N\NC(=S)NO)c2cc(F)ccc21	36.2	9.22 (≈ 3.13 µg/mL)	521	–	–
O=C1/C(=N\NC(=S)NO)c2cc(F)ccc2N1CN1CCOCC1	61.4	4.41 (≈ 1.56 µg/mL)	465	–	–
O=C(O)c1cn(C2CC2)c2cc(N3CCN(CN4C(=O)/C(=N\NC(=S)NO)c5cc(F)ccc54)CC3)c(F)cc2c1=O	16.5	0.33 (≈ 0.197 µg/mL)	222	3.27 (≈ 1.95 µg/mL)	13.1 (≈ 7.82 µg/mL)
CONC(=S)N/N=C1\C(=O)N(CN2CCN(c3ccccc3)CC2)c2ccc(F)cc21	18.1	7.07 (≈ 3.13 µg/mL)	227	–	–

SMILES	EC50 [1] [µM]	MIC [2] [µM]	CC50 at 120 h [3] [µM]	MIC [4] [µM]	MIC [5] [µM]
CN(C)CN1C(=O)/C(=N\NC(=S)NO)c2cc(F)ccc21	47.2	10.1 (≈ 3.13 µg/mL)	599	–	–
COc1ccc(N2CCN(CN3C(=O)/C(=N\NC(=S)NO)c4cc(Cl)ccc43)CC2)cc1	21.3	13.2 (≈ 6.25 µg/mL)	279	–	–
CCn1cc(C(=O)O)c(=O)c2cc(F)c(N3CCN(CN4C(=O)/C(=N\NC(=S)NOC)c5cc(F)ccc54)C(C)C3)c(F)c21 (configuration not stated)	4.43	0.63 (≈ 0.398 µg/mL)	178	–	–
CCn1cc(C(=O)O)c(=O)c2cc(F)c(N3CCN(CN4C(=O)/C(=N\NC(=S)NOC)c5cc(C)ccc54)CC3)cc21	11.4	1.31 (≈ 0.78 µg/mL)	238	–	–
CO[C@H]1/C=C/O[C@@]2(C)Oc3c(C)c(O)c4c(O)c(c(/C=N/N5CCN(C)CC5)c(O)c4c3C2=O)NC(=O)/C(C)=C\C=C\[C@H](C)[C@H](O)[C@@H](C)[C@@H](O)[C@@H](C)[C@H](OC(C)=O)[C@@H]1C [RIFAMPIN]	–	–	–	0.12 (≈ 0.0988 µg/mL)	15.2 (≈ 12.5 µg/mL)
CCN(CC)CN1C(=O)/C(=N\NC(=S)NO)c2cc(Cl)ccc21	121	70.3 (≈ 25 µg/mL)	562	–	–
CCn1cc(C(=O)O)c(=O)c2cc(F)c(N3CCN(CN4C(=O)/C(=N\NC(=S)NO)c5cc(F)ccc54)CC3)cc21	18.4	1.33 (≈ 0.779 µg/mL)	208	–	–
CCn1cc(C(=O)O)c(=O)c2cc(F)c(N3CCN(CN4C(=O)/C(=N\NC(=S)NOC)c5cc(F)ccc54)CC3)cc21	10.5	0.67 (≈ 0.402 µg/mL)	144	4.25 (≈ 2.55 µg/mL)	17 (≈ 10.2 µg/mL)
CCN(CC)CN1C(=O)/C(=N\NC(=S)NO)c2cc(C)ccc21	57.6	11.8 (≈ 3.97 µg/mL)	534	–	–
NNC(=O)c1ccncc1 [ISONIAZID]	–	–	–	0.36 (≈ 0.0494 µg/mL)	182 (≈ 25 µg/mL)
CCn1cc(C(=O)O)c(=O)c2cc(F)c(N3CCN(CN4C(=O)/C(=N\NC(=S)NOC)c5cc(Cl)ccc54)C(C)C3)c(F)c21 (configuration not stated)	9.26	1.2 (≈ 0.778 µg/mL)	180	–	–
CONC(=S)N/N=C1\C(=O)N(CN(C)C)c2ccc(Cl)cc21	57.9	18.3 (≈ 6.25 µg/mL)	552	–	–
COc1ccc(N2CCN(CN3C(=O)/C(=N\NC(=S)NO)c4cc(C)ccc43)CC2)cc1	15	13.8 (≈ 6.25 µg/mL)	321	–	–
CCN(CC)CN1C(=O)/C(=N\NC(=S)NOC)c2cc(F)ccc21	29.7	4.41 (≈ 1.56 µg/mL)	490	–	–
CCn1cc(C(=O)O)c(=O)c2cc(F)c(N3CCN(CN4C(=O)/C(=N\NC(=S)NOC)c5cc(Cl)ccc54)CC3)cc21	19.2	0.65 (≈ 0.4 µg/mL)	193	0.63 (≈ 0.388 µg/mL)	19.6 (≈ 12.1 µg/mL)
Cc1ccc2c(c1)/C(=N/NC(=S)NO)C(=O)N2CN1CCN(c2ccccc2)CC1	19.3	14.7 (≈ 6.25 µg/mL)	420	–	–
COc1ccc(N2CCN(CN3C(=O)/C(=N\NC(=S)NO)c4cc(F)ccc43)CC2)cc1	14.7	6.83 (≈ 3.13 µg/mL)	260	–	–
CONC(=S)N/N=C1\C(=O)N(CN2CCN(c3c(F)cc4c(=O)c(C(=O)O)cn(C5CC5)c4c3OC)CC2C)c2ccc(F)cc21 (configuration not stated)	1.88	0.15 (≈ 0.0984 µg/mL)	171	–	–
CCn1cc(C(=O)O)c(=O)c2cc(F)c(N3CCN(CN4C(=O)/C(=N\NC(=S)NO)c5cc(Cl)ccc54)CC3)cc21	27.2	1.3 (≈ 0.783 µg/mL)	186	–	–
COc1c(N2CCN(CN3C(=O)/C(=N\NC(=S)NO)c4cc(Cl)ccc43)C(C)C2)c(F)cc2c(=O)c(C(=O)O)cn(C3CC3)c12 (configuration not stated)	15.3	1.19 (≈ 0.783 µg/mL)	234	–	–
CONC(=S)N/N=C1\C(=O)N(CN2CCN(c3c(F)cc4c(=O)c(C(=O)O)cn(C5CC5)c4c3OC)CC2C)c2ccc(Cl)cc21 (configuration not stated)	7.14	0.3 (≈ 0.202 µg/mL)	164	–	–
O=C(O)c1cn(C2CC2)c2cc(N3CCN(CN4C(=O)/C(=N\NC(=S)NO)c5cc(Cl)ccc54)CC3)c(F)cc2c1=O	33.4	2.54 (≈ 1.56 µg/mL)	229	–	–
CONC(=S)N/N=C1\C(=O)N(CN2CCN(c3ccc(OC)cc3)CC2)c2ccc(F)cc21	12.7	6.14 (≈ 2.9 µg/mL)	276	–	–
CONC(=S)N/N=C1\C(=O)N(CN2CCN(c3ccccc3)CC2)c2ccc(C)cc21	17.3	12.4 (≈ 5.42 µg/mL)	276	–	–
CONC(=S)N/N=C1\C(=O)N(CN2CCN(c3ccccc3)CC2)c2ccc(Cl)cc21	17.7	13.6 (≈ 6.25 µg/mL)	267	–	–
CCN(CC)CN1C(=O)/C(=N\NC(=S)NOC)c2cc(Cl)ccc21	58.4	16.9 (≈ 6.25 µg/mL)	454	–	–
